Only some compounds are listed: those with a hit (about 3.7% of all), similar ones and a draw of the others.
FXN GAA850 act – FXN promoter activators, primary screen, cell-based, luciferase luminescence, HEK293 lucGAA850 | HEK293 lucGAA850 FXN promoter luciferase reporter, 24 h; percent of 10 µM SAHA response | activation, % at 6 µM | 0.56% of 360,000 active | AID 540364, 2011;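 active means activation above the average of all compounds screened plus 3 SD, cutoff fixed separately per campaign, cut at about 7.5% in these data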;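 further: 0% = DMSO wells and 100% = 10 µM SAHA wells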
SR-BI HDL uptake – inhibitors of SR-BI mediated HDL lipid uptake, primary screen, ldlA[mSR-BI] cells, fluorescence, single point; inhibition, % at 12.5 µM; 0.96% of 320,000 active; ldlA[mSR-BI] CHO cells, DiI-HDL uptake fluorescence, 3 h; Scavenger receptor class B member 1 (Mus musculus), Q61009; AID 488896, 2010;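 active means mean replicate inhibition of at least 70% and a set share of replicates each scoring 70 or more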;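 further: 0% = median of neutral control wells and 100% = median of positive control wells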
SR-BI DiI-HDL act – activators of SR-BI mediated DiI-HDL uptake, primary screen, ldlA[mSR-BI] CHO cells, DiI fluorescence; 3 h; 100 = double the neutral-control signal; activation, % at 12.5 µM; 0.096% of 320,000 active; AID 504775, 2011;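 active means mean replicate activation of at least 60% and every replicate at or above 60%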;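 further: 0% = median plate neutral-control signal and 100% = twice that signal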
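material = CHO ldlA[mSR-BI] cells | medium = Ham's F12 with 0.5% BSA, HEPES 25 mM, pH 7.4 | reagent = fluorescent DiI-HDL, 10 µg/mL final | compound dosing = single-point compound dose | incubation = 3 h, 37 °C | measured by = bottom-read fluorescence, 550/595 nm | measure = HDL uptake via cellular fluorescence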
GASC-1 inh – inhibitors of GASC-1 histone demethylase, primary screen, biochemical, fluorescence, DELFIA europium | Lysine-specific demethylase 4C (Homo sapiens), Q9H3R0 | GST-JMJD2C(1-420) H3K9me3 demethylation | inhibition, % at 2.35 µM | 0.069% of 330,000 active;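 active means more than half of a compound's replicate wells show inhibition beyond 50%, single wells judged on their own value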;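 further: signal counts dimethyl H3K9 product captured on neutravidin plate; 0% = median of DMSO wells and 100% = 0.3 times that DMSO median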
Target sequence (Q9H3R0 1-420 limits assumed): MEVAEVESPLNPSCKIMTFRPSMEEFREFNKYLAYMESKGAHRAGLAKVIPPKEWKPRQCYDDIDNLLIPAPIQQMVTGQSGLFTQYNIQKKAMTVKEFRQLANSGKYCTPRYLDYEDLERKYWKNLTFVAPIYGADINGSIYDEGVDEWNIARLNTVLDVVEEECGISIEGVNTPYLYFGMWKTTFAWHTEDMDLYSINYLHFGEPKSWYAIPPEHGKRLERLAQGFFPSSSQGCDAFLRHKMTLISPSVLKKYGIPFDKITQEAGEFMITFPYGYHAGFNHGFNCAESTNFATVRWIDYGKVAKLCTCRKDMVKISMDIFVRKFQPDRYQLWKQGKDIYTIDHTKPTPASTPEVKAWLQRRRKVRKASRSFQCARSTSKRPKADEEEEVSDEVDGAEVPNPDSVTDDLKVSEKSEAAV
AHR activator – AHR activators, primary screen, cell-based, luminescence, luciferase reporter, human; Aryl hydrocarbon receptor (Homo sapiens), P35869; AHR-responsive luciferase reporter cells; activation, % at 5 µM; 2.5% of 320,000 active; AID 2796, 2010; in the data active means activation above about 47%;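 further: 0% = vehicle wells and 100% = reference agonist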
An asterisk follows results filed as active; / = not tested or not shown.

SMILES | FXN GAA850 act | SR-BI HDL uptake | SR-BI DiI-HDL act | GASC-1 inh | AHR activator
COc1cc(OC)cc(C(=O)Nc2cccc(C(C)=O)c2)c1 | 2.3 | 49.1 | -49.1 | 12.4 | 13.6
COc1ccc(C(=O)COc2nc(C)cc(C)c2C#N)cc1 | -0.1 | 13.4 | -13.4 | 1.2 | 47.2*
COc1cc2c(C(=O)N3CCN(C)CC3)c(C)oc2cc1Br | -0.1 | 19.0 | -19.0 | -3.6 | 1.7
COc1ccc2nc(C)c3cc(C)oc3c2c1 | -1.0 | -8.8 | 8.8 | / | -3.2
COC(=O)C1=C(N)N(c2ccccc2F)C2=C(C(=O)CC(C)(C)C2)C1c1ccc(OC)c(OC)c1 (configuration not stated) | -0.6 | -3.5 | 3.5 | -17.8 | 7.8
COc1ccc([N+](=O)[O-])cc1NC(=O)c1cn(-c2ccc(Cl)cc2)c(=O)c2ccccc12 | 3.4 | 74.3* | -74.3 | -11.2 | -1.2
Cc1cc(S(=O)(=O)Nc2ccc(C(=O)NCCCN3CCCC3=O)cc2)ccc1F | -0.1 | -7.8 | 7.8 | 29.2 | -1.2
COc1ccc(Br)cc1C(=O)Nc1cccc(C)c1 | 0.1 | 75.4* | -75.4 | 24.4 | 50.0*
Oc1ccccc1N=Nc1ccccc1O | -10.2 | 86.7* | -86.7 | 21.4 | /
C=C1CCC[C@]2(C)C[C@H]3OC(=O)C(CNC(C)(CO)CO)[C@H]3CC12 (some centres not stated) | -2.8 | 15.8 | -15.8 | 11.3 | 2.8
COc1ccc(C2c3[nH]c4ccccc4c3CCN2Cc2ccoc2)c(F)c1 (configuration not stated) | -2.4 | 24.5 | -24.5 | 1.3 | 47.3*
COc1cc(OC)c(NC(=O)CCc2ccccc2)cc1Cl | -0.3 | 49.4 | -49.4 | -2.9 | 49.7*
c1ccc2c(c1)OCC(c1nnc3sc(-c4ccc5c(c4)OCO5)nn13)O2 (configuration not stated) | -0.7 | -7.1 | 7.1 | -11.3 | 47.8*
Cc1ccc(-c2ccc(S(=O)(=O)Nc3cccnc3)cc2)cc1 | 1.3 | -25.3 | 25.3 | 3.2 | 0.5
O=C(Nc1cc(Cl)ccc1-n1cncn1)c1cc(F)cc(F)c1 | 2.1 | 22.2 | -22.2 | -3.2 | 40.6
O=C(NCCc1csc(-c2cccnc2)n1)c1cccc2ccccc12 | 0.2 | 19.3 | -19.3 | -8.4 | 57.1*
COc1ccc(CNc2ncc(-c3ccc(F)cc3)n2C)c2ccccc12 | -10.4 | 11.2 | -11.2 | -5.3 | 61.3*
CC(=O)Oc1ccc(-c2nc(-c3cccnc3)no2)cc1 | -0.2 | -22.8 | 22.8 | -4.8 | -0.3
O=c1ccc2cc3c([nH]c4ccc(Br)cc43)oc-2c1O | -0.9 | 87.8* | -87.8 | 31.1 | 37.7
CCCCc1c(O)nc(SCC(=O)c2ccccc2)n(-c2ccccc2OC)c1=O | 2.4 | -20.7 | 20.7 | 4.3 | 3.0
CC(=O)Nc1c(Cl)c(Cl)c2c(c1Cl)C(=O)c1cc(Cl)ccc1-2 | 0.4 | 19.4 | -19.4 | / | /
CC(C)(C)C(=O)Nc1ccc(S(=O)(=O)Nc2nccs2)cc1 | 0.8 | -22.9 | 22.9 | -9.9 | 0.5
COc1ccccc1CC(=O)NCCN1CCCCC1 | 0.1 | -15.8 | 15.8 | 5.3 | 4.6
CCc1ccc2[nH]c(C(=O)Nc3ccc4c(c3)OCO4)cc2c1 | 2.4 | 37.6 | -37.6 | 22.4 | 72.2*
O=C(Cn1cnc2ccccc21)N/N=C/c1ccc([N+](=O)[O-])cc1 | -0.1 | 10.3 | -10.3 | -9.8 | 48.7*
O=C(OCCN(C1=NS(=O)(=O)c2ccccc21)c1ccc(Cl)cc1)c1ccco1 | 1.0 | 2.7 | -2.7 | -4.8 | 0.8
CCC1/C(=N\O)CC(c2ccco2)NC1c1ccco1 (configuration not stated) | -2.4 | -19.4 | 19.4 | 4.6 | 0.9
Cc1ccc(-c2csc(N(CC3CCCO3)C(=O)c3ccco3)n2)cc1 (configuration not stated) | 1.6 | 46.9 | -46.9 | 2.2 | 50.6*
CCN(CC)C(=O)Cn1cc(C(=O)C(=O)N2CCCc3ccccc32)c2ccccc21 | -1.1 | / | / | / | 70.4*
